The source made the active and inactive calls.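 How the source made its calls: active means mean EC50 at or below 20 µM; inactive means the rest.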
Target: CHO-XBP1 luciferase reporter, IRE1-XBP1 activation, luminescence
Experiment: XBP1 luciferase reporter activation in CHO cells – cell-based, luminescence, set 3, counter-screen for apoptotic UPR arm activator project, SAR follow-up (AID 602416)
Procedure, shortened: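 System: CHO cells stably expressing XBP1 luciferase reporter, IRE1-XBP1 arm. Doses: compound dilution series, final DMSO at most 1%. Timing: 6 h compound treatment, 37 °C. Technique: luciferase luminescence with Steady-Glo reagent.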

SMILES | EC50
O=C(Nc1ccc(S(=O)(=O)N2CCC(Cl)CC2)cc1)c1ccc([N+](=O)[O-])o1 | > 80 µM (inactive)
O=C(Nc1ccc(S(=O)(=O)N2CCCCC2)cc1)c1ccc([N+](=O)[O-])o1 | > 80 µM (inactive)
CC1(C)CCN(S(=O)(=O)c2ccc(NC(=O)c3ccc([N+](=O)[O-])o3)cc2)CC1 | > 80 µM (inactive)
O=C(Nc1ccc(S(=O)(=O)N2CCC(F)CC2)cc1)c1ccc([N+](=O)[O-])o1 | > 80 µM (inactive)

More lines, now with the values ahead:

EC50 | SMILES
> 80 µM (inactive) | CC(C)(C)C1CCN(S(=O)(=O)c2ccc(NC(=O)c3ccc([N+](=O)[O-])o3)cc2)CC1
> 80 µM (inactive) | CC1CCN(S(=O)(=O)c2ccc(NC(=O)c3ccc([N+](=O)[O-])o3)cc2)CC1
